Consider 14 compounds from ChEMBL document CHEMBL1177712, “Synthesis and characterization of in vitro and in vivo profiles of hydroxybupropion analogues: aids to smoking cessation” (J Med Chem, 2010).

The target of data set [1] is Neuronal acetylcholine receptor; alpha4/beta2 (Homo sapiens, UniProt P17787+P43681). Kind of data set: Agonist activity at alpha4beta2 nicotinic receptor in human SH-EP1 cells assessed as induction of radiolabeled Rb+ influx at 0.005 to 100 uM by liquid scintillation counting. The data set is classed as functional, cell-based. Summed up:
(§1)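 Cells were labelled with ⁸⁶Rb⁺ for at least 4 h, then exposed for 5 min in efflux buffer (pH 7.4) to test ligand alone at ~5 nM to 100 μM. The lines were TE671/RD (muscle α1β1γδ), SH-SY5Y (α3β4*) and transfected SH-EP1-hα4β2 or -hα4β4. Efflux was Cerenkov-counted. Non-specific efflux was subtracted, and results were normalized to specific efflux from carbamylcholine (1 mM; 3 mM for SH-SY5Y).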

Another data set has as its system SH-EP1. Briefly: Selectivity ratio of IC50 for alpha4beta2 nicotinic receptor in human SH-EP1 cells to IC50 for IC50 for human NET. The data set is classed as cell-based.
Data set [2] has as its system Mus musculus. Briefly: Smoke cessation activity in sc dosed ICR mouse assessed as inhibition of nicotine-induced hypothermia administered 15 mins before nicotine challenge measured after 30 mins of nicotine infusion. The data set is classed as functional, organism-based. Summed up:
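Male ICR mice (20–25 g) were pretreated with test drug or saline 15 min before nicotine at 2.5 mg/kg sc. Rectal temperature was taken before and 30 min after nicotine, and the change was calculated. Room temperature was 21–24 °C. AD₅₀ came from at least four doses, with at least 8 mice per dose.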

Data set [3] concerns Mus musculus. Briefly: Toxicity in sc dosed ICR mouse assessed occurrence of convulsion. Format: organism-based. The note with it: in vivo.
Data set [4] deals with Mus musculus. Briefly: Smoke cessation activity in sc dosed ICR mouse assessed as inhibition of nicotine-induced antinociception administered 15 mins before nicotine challenge measured after 5 mins of nicotine infusion by tail-flick assay. Format: functional, organism-based. Summed up:
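Radiant-heat tail-flick latency was read 5 min later (10 s cutoff; baseline 2–4 s) and expressed as %MPE. AD₅₀ came from at least four doses, with at least 8 mice per dose.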
(Thermal pain tests record how soon the animal reacts.)

Data set [5] concerns Mus musculus. Kind of data set: Smoke cessation activity in sc dosed ICR mouse assessed as inhibition of nicotine-induced antinociception administered 15 mins before nicotine challenge measured after 5 mins of nicotine infusion by hotplate assay. Format: functional, organism-based. An outline of the steps: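 Male ICR mice (20–25 g) were pretreated with saline or test drug 15 min before nicotine at 2.5 mg/kg sc. They were tested 5 min later on a 55 °C hot plate (40 s cutoff), and the result was expressed as %MPE. AD₅₀ came from at least four doses, with at least 8 mice per dose.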

Data set [6] addresses T1, Neuronal acetylcholine receptor; alpha4/beta4 (Homo sapiens, UniProt P30926+P43681). Briefly: Agonist activity at alpha4beta4 nicotinic receptor in human SH-EP1 cells assessed as induction of radiolabeled Rb+ influx at 0.005 to 100 uM by liquid scintillation counting. Format: functional, cell-based. Summed up:
as §1

Data set [7] concerns Mus musculus. Kind of data set: Toxicity in sc dosed ICR mouse assessed occurrence of sedation. The data set is classed as organism-based. The conditions noted are these: in vivo.
Data set [8] concerns Mus musculus. Kind of data set: Smoke cessation activity in sc dosed ICR mouse assessed as inhibition of nicotine-induced increase in locomotor activity administered 15 mins before nicotine challenge measured after 5 mins of nicotine infusion. The data set is classed as functional, organism-based.
For a further data set, the system named is SH-SY5Y. Kind of data set: Selectivity ratio of IC50 for alpha3beta4 nicotinic receptor in human SH-SY5Y cells to IC50 for IC50 for human NET. The data set is classed as cell-based.
The target in data set [9] is Acetylcholine receptor; alpha1/beta1/delta/gamma (Homo sapiens, UniProt P02708+P07510+P11230+Q07001). Kind of data set: Antagonist activity at alpha-1-beta-1-gamma-delta nicotinic receptor in human TE671 cells assessed as inhibition varbamylcholine-induced radiolabeled Rb+ influx at by liquid scintillation counting. The data set is classed as functional, cell-based, TE-671. An outline of the steps:
(§2)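 ⁸⁶Rb⁺-loaded human cells were given a 5-min efflux with carbamylcholine at EC₈₀–EC₉₀ plus graded test ligand. Non-specific efflux, taken with 100 μM mecamylamine or buffer, was subtracted. IC₅₀ came from a Hill fit of three independent experiments, with SEM given as a multiplication factor.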

The target in data set [10] is T1, Neuronal acetylcholine receptor; alpha4/beta4. Kind of data set: Antagonist activity at alpha4beta4 nicotinic receptor in human SH-EP1 cells assessed as inhibition varbamylcholine-induced radiolabeled Rb+ influx at by liquid scintillation counting. The data set is classed as functional, cell-based. Summed up:
as §2

In data set [11] the target is Sodium-dependent dopamine transporter (Homo sapiens, UniProt Q01959). Kind of data set: Inhibition of [3H]dopamine reuptake at human DAT expressed in HEK293 cells after 90 mins by scintillation counting. The data set is classed as cell-based. An outline of the steps: (§3)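 Uptake of [³H]DA or [³H]NE was measured in HEK293 cells stably expressing human DAT or NET. Values are from three independent experiments, each run in triplicate.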

For data set [12], the target named is Sodium-dependent serotonin transporter (Homo sapiens, UniProt P31645). Kind of data set: Inhibition of [3H]serotonin reuptake at human SERT expressed in HEK293 cells after 90 mins by scintillation counting. Format: cell-based.
Data set [13] has as its target Sodium-dependent noradrenaline transporter (Homo sapiens, UniProt P23975). Briefly: Inhibition of [3H]norepinephrine reuptake at human NET expressed in HEK293 cells after 90 mins by scintillation counting. Format: cell-based. An outline of the steps: as §3

pIC50: −log10 of the molar value. The source made the active and inactive calls.

Chain of Acetylcholine receptor; alpha1/beta1/delta/gamma (P02708 whole entry): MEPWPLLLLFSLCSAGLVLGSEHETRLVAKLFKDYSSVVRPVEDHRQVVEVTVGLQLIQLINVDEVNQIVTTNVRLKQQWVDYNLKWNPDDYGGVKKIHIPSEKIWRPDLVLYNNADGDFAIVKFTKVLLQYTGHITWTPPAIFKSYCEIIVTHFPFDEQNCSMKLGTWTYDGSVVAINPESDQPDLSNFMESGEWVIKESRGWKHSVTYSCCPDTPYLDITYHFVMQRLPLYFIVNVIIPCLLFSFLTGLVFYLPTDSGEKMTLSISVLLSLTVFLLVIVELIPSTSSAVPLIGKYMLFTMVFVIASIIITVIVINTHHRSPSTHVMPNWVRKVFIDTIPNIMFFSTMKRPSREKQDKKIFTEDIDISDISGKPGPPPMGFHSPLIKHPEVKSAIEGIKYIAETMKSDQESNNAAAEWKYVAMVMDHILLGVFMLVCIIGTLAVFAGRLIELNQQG
Chain of Acetylcholine receptor; alpha1/beta1/delta/gamma (P07510 whole entry): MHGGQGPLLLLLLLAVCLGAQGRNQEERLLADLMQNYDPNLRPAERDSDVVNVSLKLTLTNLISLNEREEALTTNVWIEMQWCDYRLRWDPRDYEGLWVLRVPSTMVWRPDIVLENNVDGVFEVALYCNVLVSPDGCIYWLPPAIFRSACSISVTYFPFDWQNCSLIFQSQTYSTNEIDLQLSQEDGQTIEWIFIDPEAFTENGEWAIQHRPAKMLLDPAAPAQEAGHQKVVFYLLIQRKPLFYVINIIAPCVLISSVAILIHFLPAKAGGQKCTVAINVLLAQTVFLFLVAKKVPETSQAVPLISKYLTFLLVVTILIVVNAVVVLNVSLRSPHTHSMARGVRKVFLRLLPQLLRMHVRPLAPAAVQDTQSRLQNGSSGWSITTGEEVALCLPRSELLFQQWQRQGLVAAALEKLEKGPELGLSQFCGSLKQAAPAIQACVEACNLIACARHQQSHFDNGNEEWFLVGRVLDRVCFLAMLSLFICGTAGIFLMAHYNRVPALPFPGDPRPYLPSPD
Chain of Acetylcholine receptor; alpha1/beta1/delta/gamma (P11230 whole entry): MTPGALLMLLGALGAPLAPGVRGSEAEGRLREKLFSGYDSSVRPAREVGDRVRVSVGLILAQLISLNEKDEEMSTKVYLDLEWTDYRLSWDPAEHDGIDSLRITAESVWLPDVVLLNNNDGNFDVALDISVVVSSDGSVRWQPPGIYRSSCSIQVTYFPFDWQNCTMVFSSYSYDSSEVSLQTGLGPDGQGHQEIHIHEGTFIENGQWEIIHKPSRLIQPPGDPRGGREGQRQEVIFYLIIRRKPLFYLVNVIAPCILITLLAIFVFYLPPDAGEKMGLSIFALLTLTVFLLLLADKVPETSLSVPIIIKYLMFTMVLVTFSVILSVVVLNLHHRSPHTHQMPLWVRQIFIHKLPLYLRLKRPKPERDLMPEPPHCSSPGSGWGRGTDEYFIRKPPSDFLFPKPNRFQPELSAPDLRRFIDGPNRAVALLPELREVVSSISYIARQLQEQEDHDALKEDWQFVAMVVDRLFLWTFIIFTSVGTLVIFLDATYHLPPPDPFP
Chain of Acetylcholine receptor; alpha1/beta1/delta/gamma (Q07001 whole entry): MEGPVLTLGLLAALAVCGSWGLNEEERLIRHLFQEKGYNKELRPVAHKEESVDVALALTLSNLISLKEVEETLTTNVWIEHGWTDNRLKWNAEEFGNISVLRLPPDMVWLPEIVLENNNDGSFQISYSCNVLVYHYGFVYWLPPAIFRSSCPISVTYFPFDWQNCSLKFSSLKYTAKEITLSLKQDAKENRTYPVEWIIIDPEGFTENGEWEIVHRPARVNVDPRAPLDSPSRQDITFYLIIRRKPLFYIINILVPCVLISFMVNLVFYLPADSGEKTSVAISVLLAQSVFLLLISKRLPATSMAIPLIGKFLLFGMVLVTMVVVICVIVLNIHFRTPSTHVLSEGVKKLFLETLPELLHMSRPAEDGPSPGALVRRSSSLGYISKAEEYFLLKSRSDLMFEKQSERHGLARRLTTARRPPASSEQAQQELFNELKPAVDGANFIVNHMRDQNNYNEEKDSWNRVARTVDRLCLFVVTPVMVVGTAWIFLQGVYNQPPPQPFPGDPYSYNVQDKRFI
T1 sequence (P30926 whole entry): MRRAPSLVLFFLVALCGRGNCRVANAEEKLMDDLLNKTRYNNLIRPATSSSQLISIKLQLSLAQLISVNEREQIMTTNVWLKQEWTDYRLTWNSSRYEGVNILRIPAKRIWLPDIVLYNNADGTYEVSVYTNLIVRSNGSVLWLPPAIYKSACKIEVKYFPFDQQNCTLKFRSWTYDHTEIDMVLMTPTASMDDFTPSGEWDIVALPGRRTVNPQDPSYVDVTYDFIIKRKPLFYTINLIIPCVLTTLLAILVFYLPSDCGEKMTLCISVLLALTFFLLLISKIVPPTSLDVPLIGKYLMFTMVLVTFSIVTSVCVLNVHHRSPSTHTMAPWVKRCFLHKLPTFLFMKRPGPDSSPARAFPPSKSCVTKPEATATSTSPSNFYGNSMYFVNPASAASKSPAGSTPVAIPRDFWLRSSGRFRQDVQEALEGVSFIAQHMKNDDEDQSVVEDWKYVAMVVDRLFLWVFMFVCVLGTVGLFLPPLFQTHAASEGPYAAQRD
T1 sequence (P43681 whole entry): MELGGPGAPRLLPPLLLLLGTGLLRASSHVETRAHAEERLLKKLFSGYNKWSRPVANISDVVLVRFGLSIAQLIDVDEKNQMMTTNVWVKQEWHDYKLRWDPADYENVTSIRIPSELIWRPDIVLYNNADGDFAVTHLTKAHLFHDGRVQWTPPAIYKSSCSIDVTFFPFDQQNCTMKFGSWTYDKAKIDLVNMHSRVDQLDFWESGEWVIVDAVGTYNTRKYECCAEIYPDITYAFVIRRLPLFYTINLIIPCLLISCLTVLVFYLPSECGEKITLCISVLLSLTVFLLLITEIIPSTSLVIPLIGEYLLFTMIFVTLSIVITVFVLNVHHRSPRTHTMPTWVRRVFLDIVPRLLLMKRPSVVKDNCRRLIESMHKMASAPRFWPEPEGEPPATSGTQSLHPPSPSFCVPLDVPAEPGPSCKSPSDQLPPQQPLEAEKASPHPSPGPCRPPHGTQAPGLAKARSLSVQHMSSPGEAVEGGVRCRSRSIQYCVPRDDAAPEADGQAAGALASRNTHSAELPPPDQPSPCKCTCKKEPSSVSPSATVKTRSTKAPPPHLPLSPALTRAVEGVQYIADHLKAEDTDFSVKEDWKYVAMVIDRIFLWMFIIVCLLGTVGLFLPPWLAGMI
Chain of Sodium-dependent dopamine transporter (Q01959 whole entry): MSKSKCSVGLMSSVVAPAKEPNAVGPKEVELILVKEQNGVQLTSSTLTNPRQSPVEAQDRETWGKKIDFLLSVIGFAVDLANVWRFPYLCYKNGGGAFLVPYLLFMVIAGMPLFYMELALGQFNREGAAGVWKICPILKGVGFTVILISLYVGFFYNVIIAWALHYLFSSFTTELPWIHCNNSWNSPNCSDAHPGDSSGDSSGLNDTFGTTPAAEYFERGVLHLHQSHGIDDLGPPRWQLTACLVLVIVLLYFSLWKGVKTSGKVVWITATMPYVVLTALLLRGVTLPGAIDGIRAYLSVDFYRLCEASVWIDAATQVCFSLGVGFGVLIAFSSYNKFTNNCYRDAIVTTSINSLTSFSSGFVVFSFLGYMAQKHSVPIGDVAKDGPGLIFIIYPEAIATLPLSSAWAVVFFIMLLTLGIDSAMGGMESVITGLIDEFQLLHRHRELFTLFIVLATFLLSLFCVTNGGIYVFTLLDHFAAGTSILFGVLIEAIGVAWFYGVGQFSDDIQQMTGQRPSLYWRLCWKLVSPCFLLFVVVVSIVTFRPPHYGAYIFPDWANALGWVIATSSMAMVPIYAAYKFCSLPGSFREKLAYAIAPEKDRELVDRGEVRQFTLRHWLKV
Chain of Sodium-dependent noradrenaline transporter (P23975 whole entry): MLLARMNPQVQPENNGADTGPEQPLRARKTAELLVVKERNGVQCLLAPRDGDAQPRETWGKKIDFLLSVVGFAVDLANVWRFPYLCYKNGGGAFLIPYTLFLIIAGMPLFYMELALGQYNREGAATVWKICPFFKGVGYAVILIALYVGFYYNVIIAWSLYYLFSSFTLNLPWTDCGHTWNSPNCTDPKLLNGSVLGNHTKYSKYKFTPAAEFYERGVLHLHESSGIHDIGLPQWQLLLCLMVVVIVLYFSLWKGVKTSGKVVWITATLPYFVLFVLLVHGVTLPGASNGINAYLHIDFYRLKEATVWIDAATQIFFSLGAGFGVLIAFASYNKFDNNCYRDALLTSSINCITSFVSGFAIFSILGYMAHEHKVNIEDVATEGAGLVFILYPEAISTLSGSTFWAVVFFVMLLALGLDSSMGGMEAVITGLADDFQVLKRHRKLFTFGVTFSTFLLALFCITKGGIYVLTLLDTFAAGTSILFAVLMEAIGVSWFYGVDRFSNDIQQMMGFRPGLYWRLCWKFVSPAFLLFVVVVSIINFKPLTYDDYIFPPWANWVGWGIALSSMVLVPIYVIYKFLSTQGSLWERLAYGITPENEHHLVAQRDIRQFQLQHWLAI
Chain of Sodium-dependent serotonin transporter (P31645 whole entry): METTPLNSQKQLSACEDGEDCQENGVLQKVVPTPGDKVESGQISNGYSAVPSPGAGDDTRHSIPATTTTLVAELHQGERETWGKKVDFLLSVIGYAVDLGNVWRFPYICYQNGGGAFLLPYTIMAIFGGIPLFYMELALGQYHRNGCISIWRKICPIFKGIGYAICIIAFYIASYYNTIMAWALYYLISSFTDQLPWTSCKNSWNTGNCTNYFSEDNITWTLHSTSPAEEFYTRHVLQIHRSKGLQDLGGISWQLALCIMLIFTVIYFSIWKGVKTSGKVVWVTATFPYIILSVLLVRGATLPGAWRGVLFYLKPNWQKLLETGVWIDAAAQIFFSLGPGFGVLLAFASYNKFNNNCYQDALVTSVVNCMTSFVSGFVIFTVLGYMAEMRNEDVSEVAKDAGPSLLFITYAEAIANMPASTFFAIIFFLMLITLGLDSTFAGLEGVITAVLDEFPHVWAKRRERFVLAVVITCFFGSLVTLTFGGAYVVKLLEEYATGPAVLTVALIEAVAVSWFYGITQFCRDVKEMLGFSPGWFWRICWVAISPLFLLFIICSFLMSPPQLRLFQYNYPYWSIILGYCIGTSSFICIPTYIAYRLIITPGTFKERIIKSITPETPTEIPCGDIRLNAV

As for `C[C@@H]1NC(C)(C)CO[C@@]1(O)c1cccc([N+](=O)[O-])c1`, the outcome in data set [1] and in [6] was inactive. Further, the Ratio IC50 in the data set with SH-EP1 is 4. Besides, the IC50 in the data set on Mus musculus [2] is 4.7 mg/kg; in the data set with Mus musculus [4], 4.9 mg/kg; in the data set with Mus musculus [5], more than 15 mg/kg; in the data set on Mus musculus [8], more than 15 mg/kg. The Activity result with Mus musculus [3] and in the data set with Mus musculus [7] was “Non-toxic” each time.

For `CC1NC(C)(C)COC1(O)c1ccc(Cl)c(Cl)c1` (racemic), the outcome in data set [1] and in [6] was inactive. Further, the figures for the Ratio IC50 in the data set on SH-EP1 and in the data set with SH-SY5Y were 175 and 23, respectively. Further, the IC50 was more than 15 mg/kg with Mus musculus [2], 8.8 mg/kg in the data set on Mus musculus [4], more than 15 mg/kg in the data set with Mus musculus [5] and more than 15 mg/kg with Mus musculus [8]. For the same compound, the Activity result in the data set on Mus musculus [3] and in the data set with Mus musculus [7] was “Non-toxic” throughout.

As to `CC[C@@H]1NC(C)(C)CO[C@@]1(O)c1cccc(Cl)c1`, the result in data set [1] and in [6] was inactive. Further, the Ratio IC50 in the data set with SH-EP1 turned out to be 67. The IC50 is 7 mg/kg in the data set on Mus musculus [2], 0.004 mg/kg in the data set on Mus musculus [4], 3.7 mg/kg in the data set on Mus musculus [5] and 10.3 mg/kg in the data set on Mus musculus [8]. Also, the Activity result in the data set with Mus musculus [3] and with Mus musculus [7] was “Non-toxic” each time.

For the compound `C[C@@H]1NC(C)(C)CO[C@@]1(O)c1ccccc1`, the IC50 in the data set on Mus musculus [2], in the data set with Mus musculus [4], in the data set with Mus musculus [5] and in the data set with Mus musculus [8] was more than 15 mg/kg throughout. In addition, the Activity entry with Mus musculus [3] and in the data set with Mus musculus [7] was “Non-toxic” throughout. Besides, in data set [9], the pIC50 (as a rule, the negative decadic logarithm of the IC50, by convention in mol/L) was less than 4.00.

With `C[C@@H]1NC(C)(C)CO[C@@]1(O)c1cccc(F)c1`, the result in data set [1] and in data set [6] was inactive. Further, the Ratio IC50 in the data set with SH-EP1 stood at 1.7. Further, the IC50 is 4.4 mg/kg with Mus musculus [2], 0.012 mg/kg in the data set on Mus musculus [4], 8.6 mg/kg with Mus musculus [5] and more than 15 mg/kg with Mus musculus [8]. The pIC50 in data set [10] and in data set [9] was less than 4.00 in each case. The Activity entry with Mus musculus [3] and in the data set on Mus musculus [7] was “Non-toxic” throughout.

As for `C[C@@H]1NC(C)(C)CO[C@@]1(O)c1ccc(F)cc1`, the result in data set [1] and in data set [6] was inactive. In the data set with SH-EP1, the Ratio IC50 turned out to be 3. Further, the IC50 was 5.67 mg/kg in the data set on Mus musculus [2], 0.013 mg/kg with Mus musculus [4], more than 15 mg/kg with Mus musculus [5] and more than 15 mg/kg in the data set with Mus musculus [8]. Moreover, in data set [10], the pIC50 was less than 4.00. Further, the Activity result in the data set with Mus musculus [3] and in the data set on Mus musculus [7] was “Non-toxic” each time.

For the compound `CC1NC(C)(C)COC1(O)c1cc(Cl)cc(Cl)c1` (racemic), the result in [1] and in [6] was inactive. For the same compound, in the data set with SH-EP1, the Ratio IC50 stood at 4.5. Besides, the IC50 in the data set on Mus musculus [2] is more than 15 mg/kg; with Mus musculus [4], more than 15 mg/kg; in the data set with Mus musculus [5], more than 15 mg/kg; in the data set on Mus musculus [8] it was 1.9 mg/kg. The Activity result with Mus musculus [3] and in the data set on Mus musculus [7] was “Non-toxic” throughout.

For the compound `C[C@@H]1NC(C)(C)CO[C@@]1(O)c1ccc(F)c(F)c1`, the result in data set [1] and in data set [6] was inactive. The IC50 was more than 15 mg/kg with Mus musculus [2], 0.006 mg/kg in the data set on Mus musculus [4], more than 15 mg/kg in the data set with Mus musculus [5] and more than 15 mg/kg with Mus musculus [8]. Moreover, the pIC50 in data set [10] is less than 4.00. For the same compound, the Activity entry with Mus musculus [3] and in the data set on Mus musculus [7] was “Non-toxic” each time.

Take `CCC[C@@H]1NC(C)(C)CO[C@@]1(O)c1cccc(Cl)c1`: the outcome in data set [1] and in data set [6] was inactive. The Ratio IC50 with SH-EP1 was found to be 240; in the data set on SH-SY5Y, 154. Moreover, the IC50 is more than 15 mg/kg with Mus musculus [2], 0.004 mg/kg in the data set on Mus musculus [4], more than 15 mg/kg in the data set on Mus musculus [5] and 4.7 mg/kg in the data set on Mus musculus [8]. The pIC50 was 4.74 in data set [10]; 7.52 in [11]; 5.38 in [12]; 7.51 in data set [13]; 5.00 in [9]. The Activity result with Mus musculus [3] and in the data set with Mus musculus [7] was “Non-toxic” each time.

Take `Cc1cccc([C@]2(O)OCC(C)(C)N[C@H]2C)c1`: the result in data set [1] and in data set [6] was inactive. The Ratio IC50 with SH-EP1 is 5.3. The IC50 with Mus musculus [2] is 2.3 mg/kg; in the data set with Mus musculus [4], 0.054 mg/kg; in the data set on Mus musculus [5], 7.6 mg/kg; in the data set with Mus musculus [8], more than 15 mg/kg. In addition, the Activity result in the data set on Mus musculus [3] and with Mus musculus [7] was “Non-toxic” throughout.

Regarding `CC1NC(C)(C)COC1(O)c1ccccn1` (racemic), the outcome in [1] and in [6] was inactive. In addition, the pIC50 in [10] and in data set [9] was less than 4.00 throughout. Moreover, the Activity result in the data set with Mus musculus [3] and with Mus musculus [7] was “Non-toxic” in each case.

As for `CC1NC(C)(C)COC1(O)c1cccnc1` (racemic), the outcome in data set [1] and in data set [6] was inactive. The pIC50 in data set [10] and in [9] was less than 4.00 in each case. The Activity result in the data set on Mus musculus [3] and in the data set on Mus musculus [7] was “Non-toxic” throughout.

In the case of `COc1cccc([C@]2(O)OCC(C)(C)N[C@H]2C)c1`, the outcome in data set [1] and in [6] was inactive. For the same compound, the Ratio IC50 in the data set with SH-EP1 stood at 3.3. Besides, the IC50 is more than 15 mg/kg in the data set with Mus musculus [2], 5.85 mg/kg with Mus musculus [4], more than 15 mg/kg with Mus musculus [5] and more than 15 mg/kg in the data set on Mus musculus [8]. Further, in [10], the pIC50 was less than 4.00. In addition, the Activity entry with Mus musculus [3] and with Mus musculus [7] was “Non-toxic” in each case.

With `Cc1ccc([C@]2(O)OCC(C)(C)N[C@H]2C)cc1`, the result in [1] and in data set [6] was inactive. For the same compound, the IC50 with Mus musculus [2] is more than 15 mg/kg; in the data set on Mus musculus [4], 0.004 mg/kg; in the data set on Mus musculus [5], more than 15 mg/kg; in the data set on Mus musculus [8], more than 15 mg/kg. The Activity entry with Mus musculus [3] and in the data set with Mus musculus [7] was “Non-toxic” throughout.
